For 6 compounds, Stability, inhibition of growth and IC50 results are on record in ChEMBL document CHEMBL3813637, “Synthesis and Antiproliferative and Metabolic Evaluations of Novel Securinine Derivatives” (ACS Med Chem Lett, 2016).

The structures appear in SMILES notation. pIC50: −log10 of the molar value.

Data set [1] has as its system Liver microsome. Kind of data set: Metabolic stability in rat liver microsomes at 2 uM after 1 hr by ZQ-LC-MS analysis. It is filed as ADME. (In general: Liver microsomes are vesicles of endoplasmic reticulum, rich in cytochrome P450 enzymes.)
Data set [2] can be described thus: Metabolic stability in mouse liver microsomes at 2 uM after 1 hr by ZQ-LC-MS analysis. It is filed as ADME.
Data set [3] is described as follows: Antiproliferative activity against human HCT116 cells assessed as reduction in cell viability at 20 uM after 72 hrs by ATPlite assay. Format: functional. The settings on record: HCT-116, 72 h, read-out: GI. Summed up:
(§1)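 HCT-116 human colon cancer cells exposed to compound for 72 h at 20, 10 or 1 μM. Growth inhibition is expressed as percentage relative to nontreated cells.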
On the technique in general: ATP-based viability assays read luminescence as a measure of living cells.

The nature of data set [4]: Antiproliferative activity against human HCT116 cells assessed as reduction in cell viability at 10 uM after 72 hrs by ATPlite assay. Format: functional. The settings on record: HCT-116, 72 h, read-out: GI. Summed up:
as §1

Data set [5] relates to Liver microsome. Kind of data set: Metabolic stability in human liver microsomes at 2 uM after 1 hr by ZQ-LC-MS analysis. Format: ADME.
Data set [6] is described as follows: Antiproliferative activity against human HCT116 cells assessed as reduction in cell viability at 1 uM after 72 hrs by ATPlite assay. It is filed as functional. The conditions noted are these: HCT-116, 72 h, read-out: GI. The procedure, abridged: as §1
The test system of another data set is A-375. Nature of the data set: Antiproliferative activity against human A375 cells assessed as reduction in cell viability after 72 hrs by ATPlite assay. Format: functional, cell-based. The settings on record: A-375, 72 h. The procedure, abridged: (§2)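 IC50 determined in human cancer cell lines (HCT-116, A-375 melanoma, HL-60, A-549). Camptothecin and etoposide served as reference compounds.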

Data set [7] can be described thus: Antiproliferative activity against human HL60 cells assessed as reduction in cell viability after 72 hrs by ATPlite assay. Format: functional, cell-based. The settings on record: HL-60, 72 h. The procedure, abridged:
as §2

Data set [8] deals with Plasma. Nature of the data set: Metabolic stability in mouse plasma at 5 uM after 2 hrs by ZQ-LC-MS analysis. It is filed as ADME, cell-free. Summed up:
(§3)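 Compounds were incubated in rat, mouse and human plasma for 120 min at 37 °C. The result is reported as the percentage of parent compound remaining.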

Data set [9] in a line: Antiproliferative activity against human HCT116 cells assessed as reduction in cell viability after 72 hrs by ATPlite assay. It is filed as functional, cell-based. The settings on record: HCT-116, 72 h. Summed up:
as §2

The next data set concerns A549. Nature of the data set: Antiproliferative activity against human A549 cells assessed as reduction in cell viability after 72 hrs by ATPlite assay. Format: functional, cell-based. The conditions noted are these: A549, 72 h. The procedure, abridged:
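IC50 values were determined on a panel of four human cancer lines (HCT-116, A-549, HL-60, A-375), with camptothecin and etoposide as reference compounds.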

For data set [10], the system named is Plasma. Kind of data set: Metabolic stability in human plasma at 5 uM after 2 hrs by ZQ-LC-MS analysis. It is filed as ADME, cell-free. Summed up:
as §3

Data set [11] concerns Plasma. Kind of data set: Metabolic stability in rat plasma at 5 uM after 2 hrs by ZQ-LC-MS analysis. It is filed as ADME, cell-free. The procedure, abridged:
as §3

For the compound `O=C1C=C2C(C#CCCCCl)=C[C@@H]3C[C@@]2(O1)[C@H]1CCCCN31`, the Stability result (in the data set on Liver microsome [1]; in data set [2]; with Liver microsome [5]) was “Unstable” in each case. Further, the inhibition of growth at 20 µM in data set [3] was determined as 99.2%. In [4], the inhibition of growth at 10 µM turned out to be 97.8%. The inhibition of growth at 1 µM in data set [6] was 6.1%.

`COc1ccc(C#CC2=C[C@@H]3C[C@@]4(OC(=O)C=C24)[C@H]2CCCCN32)cc1`: the pIC50 (usually the IC50 on a negative log10 scale, so that one unit is a factor of ten) was 7.22 in the data set on A-375, 6.18 in data set [7], 6.47 in [9] and 6.54 in the data set on A549. Further, the Stability result in the data set on Plasma [8], in the data set on Plasma [10] and with Plasma [11] was “Unstable” each time. In data set [3], the inhibition of growth at 20 µM was determined as 100%. Also, the inhibition of growth at 10 µM in data set [4] turned out to be 100%. For the same compound, in data set [6], the inhibition of growth at 1 µM came to 98.3%.

With `CN(C)c1ccc(C#CC2=C[C@@H]3C[C@@]4(OC(=O)C=C24)[C@H]2CCCCN32)cc1`, the pIC50 in the data set with A-375 is 6.77; in [7], 6.38; in data set [9] it was 6.38; in the data set on A549, 6.22. In addition, the Stability entry (in the data set with Plasma [8]; in the data set on Liver microsome [1]; in data set [2]; in the data set with Plasma [10]; in the data set with Liver microsome [5]; with Plasma [11]) was “Unstable” each time. Besides, the inhibition of growth at 20 µM in [3] worked out at 100%. For the same compound, in data set [4], the inhibition of growth at 10 µM stood at 100%. Moreover, the inhibition of growth at 1 µM in data set [6] is 99.7%.

Regarding `O=C1C=C2C(C#Cc3ccccc3)=C[C@@H]3C[C@@]2(O1)[C@H]1CCCCN31`, the Stability result (with Plasma [8]; in the data set on Liver microsome [1]; in [2]; with Plasma [10]; in the data set with Liver microsome [5]; in the data set on Plasma [11]) was “Unstable” each time. Further, in data set [3], the inhibition of growth at 20 µM worked out at 100%. The inhibition of growth at 10 µM in data set [4] came out at 100%. Further, in data set [6], the inhibition of growth at 1 µM is 91.9%.

Consider `O=C1C=C2C=C[C@@H]3C[C@@]2(O1)[C@H]1CCCCN31` [SECURININE], for which the pIC50 (in data set [7]; in data set [9]; in the data set with A549) was < 5.00 each time. Besides, the Stability entry with Plasma [8] was “Stable”; with Liver microsome [1], “Unstable”; in [2], “Unstable”; in the data set with Plasma [10], “Stable”; with Liver microsome [5] it was “Stable”; in the data set on Plasma [11], “Stable”. The inhibition of growth at 20 µM in data set [3] is 90.7%. Also, the inhibition of growth at 10 µM in data set [4] is 50.6%. Besides, the inhibition of growth at 1 µM in data set [6] was determined as 7.6%.

For the compound `CN(C)c1ccc(C2=C[C@@H]3C[C@@]4(OC(=O)C=C24)[C@H]2CCCCN32)cc1`, the Stability entry is “Stable” in the data set with Plasma [8]; “Unstable” with Liver microsome [1]; “Unstable” in data set [2]; “Stable” with Plasma [10]; “Unstable” in the data set with Liver microsome [5]; “Stable” in the data set with Plasma [11]. Also, the inhibition of growth at 20 µM in data set [3] is 19.3%. For the same compound, in [4], the inhibition of growth at 10 µM worked out at 5.6%. Further, in data set [6], the inhibition of growth at 1 µM was -1.4%.
